From PubChem BioAssay
Records with an inconclusive call do not appear.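 Rule for the calls, unless noted: active = viability increase at or above a cutoff of the median across tested compounds plus 3 SD (cut at about 8.5% in these data, passing the limit was not always enough); inconclusive = some gains above the cutoff, reason not given; inactive = the rest.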

Key:
[1] = S. cerevisiae growth inhibition in permissive medium (OD615), pilot counter-assay for S. cerevisiae lifespan shortening project, permissive growth control (AID 705;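 active = growth inhibition above 25% in both replicates, a cutoff set 3 SD above the mean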); settings: OD615, 24 h, at 10 µM, active compounds read high
Method in brief: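 System: S. cerevisiae with engineered DeaD lifespan system / Measured by: absorbance (optical density) at 615 nm / Read-out: reduction in yeast growth (OD615) / Times: 4 h cell pre-growth, 24 h exposure at 30 °C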

[2] = S. cerevisiae growth inhibition in restrictive medium, OD615, pilot screen, restrictive growth control, yeast lifespan reduction project (AID 706;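 active = growth inhibition above a set limit, 3 SD over mean compound inhibition, in both replicates, cut at about 43% in these data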;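 note: modified DeaD lifespan yeast strain shifted to restrictive glucose medium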); settings: OD615, 48 h, at 10 µM, active compounds read high
Method in brief: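 System: Engineered S. cerevisiae DeaD strain | Buffer or medium: Glucose-based CSMM-D restrictive medium | Schedule: 4 h pre-incubation, 48 h exposure at 30 °C | Technique: Optical density at 615 nm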

[3] = doxorubicin toxicity protection in MRP-1 cells – H69AR cells, CellTiter-Glo, duplicate, MRP-1 activator project, pilot screen (AID 807); settings: H69AR viability with doxorubicin, CellTiter-Glo luminescence; at 10 µM; active compounds read high;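 note: compound pretreatment 18-22 h then 72 h combined with doxorubicin; 0% = doxorubicin alone and 100% = vehicle without doxorubicin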
[4] = viability of HCT116 without oncogenic beta-catenin – human colon tumor cells, pilot screen (AID 823;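 active = cell viability at or below a set limit in both duplicate runs, the limit being the all-compound median minus 4 SD, cut at about 23% in these data, passing the limit was not always enough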;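 note: 0% = wells killed by 20 µM Hyamine and 100% = untreated DMSO cell wells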); settings: HCT116 beta-catenin knockout viability, CellTiter-Glo, 60 h; at 10 µM; active compounds read low
[5] = viability of PTEN-null HCT116 cells – cell-based, HCT116 clonal line, CellTiter-Glo, pilot screen (AID 824;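 active = viability at or below 27.92% in each of two runs, the all-compound median minus 4 SD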;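 note: 0% = 20 µM Hyamine control and 100% = vehicle cell control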); settings: HCT116 PTEN-deleted viability, 60 h, at 10 µM, active compounds read low
[6] = RAM pathway blockade in budding yeast – dse1pr::URA3 reporter, 5-FOA selection, pilot screen (AID 869;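 active = inhibition over a set limit, the all-compound mean plus 3 SD, in both replicate runs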;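 note: 0% = DMSO wells with no growth and 100% = 10 µM 1-NA-PP1 with full growth; RAM network block rescues cells from 5-FOA so hits raise OD615 growth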); settings: S. cerevisiae dse1pr::URA3 5-FOA growth, OD615, 2 d; at 10 µM; active compounds read high; strain carries analog-sensitive mutant Cbk1 kinase
[7] = RAM signaling pathway blockade in yeast – S. cerevisiae, Pdr1DBD-CYC8 efflux-inhibited sensitized strain, primary screen (AID 1298;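 active = RAM network inhibition above 8.4% in each of two replicates, 3 SD over the compound average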;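 note: 0% = DMSO untreated cells without growth and 100% = 10 µM 1-NA-PP1 full growth; higher means more yeast growth rescued from 5-FOA killing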); settings: S. cerevisiae cbk1-as DSE1-URA3 strain, 5-FOA growth OD615, 2 d; at 50 µM; active compounds read high

CCC(Sc1ccc2nnc(-c3cccnc3)n2n1)C(=O)O (stereo not drawn)
inactive: growth inhibition [1] -18.7% | growth inhibition [2] -14.8% | viability increase [3] -0.8% | viability [4] 100% | viability [5] 95.8% | inhibition [6] 2.44% | RAM network inhibition [7] 6.69%

Cn1c(=O)oc2cc(S(=O)(=O)NCCN3CCc4ccccc4C3)ccc21
inactive: growth inhibition [1] -14.3% | growth inhibition [2] -10.7% | viability increase [3] -3.63% | viability [4] 98.5% | viability [5] 89.9% | inhibition [6] 1.6% | RAM network inhibition [7] 0.61%

Cn1c(=O)cc(N2CCc3ccccc32)[nH]c1=O
inactive: growth inhibition [1] -11.7% | growth inhibition [2] 2.4% | viability increase [3] 0.37% | viability [4] 90.8% | viability [5] 98.1% | inhibition [6] 1.23% | RAM network inhibition [7] -1.11%

Cc1c(NC2=C(Cl)C(=O)N(c3ccccc3)C2=O)c(=O)n(-c2ccccc2)n1C
inactive: growth inhibition [1] 8.25% | growth inhibition [2] 28.3% | viability increase [3] -6.66% | viability [4] 90.7% | viability [5] 94.4% | inhibition [6] 1.42% | RAM network inhibition [7] 3.28%

C=CCn1c(C(C)NC(=O)C(C)(C)C)nc2ccccc21 (stereo not drawn)
inactive: growth inhibition [1] -9.47% | growth inhibition [2] -11.3% | viability increase [3] 1.33% | viability [4] 94.8% | viability [5] 95.5% | inhibition [6] 1.41% | RAM network inhibition [7] 0.71%

CC(=O)NCc1nc2ccccc2n1Cc1ccccc1C
inactive: growth inhibition [1] 2.5% | growth inhibition [2] -3.57% | viability increase [3] -2.27% | viability [4] 101% | viability [5] 95.7% | inhibition [6] 1.05% | RAM network inhibition [7] 2.57%

O=C(CCc1ccccc1)N1CCN(CCO)CC1
inactive: growth inhibition [1] -4.45% | growth inhibition [2] 9.8% | viability increase [3] 0.6% | viability [4] 101% | viability [5] 110% | inhibition [6] 0.715% | RAM network inhibition [7] 3.71%

COc1ccc(-c2nnc3ccc(SCC(=O)N4CCOCC4)nn23)cc1
inactive: growth inhibition [1] 3.68% | growth inhibition [2] 30.1% | viability increase [3] -2.73% | viability [4] 99.6% | viability [5] 105% | inhibition [6] 0.96% | RAM network inhibition [7] 0.73%

COc1ccccc1C1C=C(c2ccccc2)Nc2nnnn21 (stereo not drawn)
inactive: growth inhibition [1] -4.73% | growth inhibition [2] 4.88% | viability increase [3] -0.25% | viability [4] 72.2% | viability [5] 83.7% | inhibition [6] 0.05% | RAM network inhibition [7] 5.5%

CC(C)CN(CC(C)C)c1nnc(N)s1
inactive: growth inhibition [1] 3.15% | growth inhibition [2] 2.1% | viability increase [3] 1.25% | viability [4] 103% | viability [5] 99.5% | inhibition [6] 0.56% | RAM network inhibition [7] 1.13%

Cc1cccc(-n2c(Cc3cc(=O)[nH]c(=O)[nH]3)nnc2SCC(=O)N2CCCCC2)c1
inactive: growth inhibition [1] 4% | growth inhibition [2] 16.8% | viability increase [3] -0.52% | viability [4] 106% | viability [5] 87.8% | inhibition [6] 3.3% | RAM network inhibition [7] -0.11%

Clc1ccc(CSc2nnc(-c3cccnc3)n2Cc2ccco2)c(Cl)c1
inactive: growth inhibition [1] 1.24% | growth inhibition [2] 34.1% | viability increase [3] -3.29% | viability [4] 87.3% | viability [5] 88.2% | inhibition [6] 2.67% | RAM network inhibition [7] 11.6%

Cc1c(NC(=O)c2ccco2)cccc1-c1nc2cccnc2s1
inactive: growth inhibition [1] 1.62% | growth inhibition [2] -4.21% | viability increase [3] -4.21% | viability [4] 97.4% | viability [5] 95.5% | inhibition [6] 2.2% | RAM network inhibition [7] 5.74%

Fc1ccc(CSc2nnc(-c3cccnc3)n2Cc2ccco2)cc1
inactive: growth inhibition [1] 1.42% | growth inhibition [2] 10.1% | viability increase [3] -2.14% | viability [4] 90.8% | viability [5] 99.8% | inhibition [6] 1.94% | RAM network inhibition [7] 2.25%

COc1cccc(-c2nc(CS(=O)CC(=O)NCc3ccc4c(c3)OCO4)c(C)o2)c1 (stereo not drawn)
inactive: growth inhibition [1] -3.78% | growth inhibition [2] 14.7% | viability increase [3] 0.74% | viability [4] 97.2% | viability [5] 101% | inhibition [6] 3% | RAM network inhibition [7] 4.76%

O=C(O)C1C2C=CC3(CN(Cc4ccco4)C(=O)C13)O2 (stereo not drawn)
inactive: growth inhibition [1] -11.7% | growth inhibition [2] 4.86% | viability increase [3] -0.96% | viability [4] 112% | viability [5] 95.6% | inhibition [6] 0.815% | RAM network inhibition [7] -0.52%

O=C1CC(c2ccccc2)CC(O)=C1C=NCCN1CCNCC1 (stereo not drawn)
inactive: growth inhibition [1] -21.5% | growth inhibition [2] -14.2% | viability increase [3] 1.22% | viability [4] 99.2% | viability [5] 98.1% | inhibition [6] -0.42% | RAM network inhibition [7] -1.05%

N=c1n(-c2ccccc2)c(O)cc(=O)n1-c1ccccc1
inactive: growth inhibition [1] -1.26% | growth inhibition [2] 1.77% | viability increase [3] 0.05% | viability [4] 98.1% | viability [5] 99.5% | inhibition [6] 0.73% | RAM network inhibition [7] 6.52%

CCOC(=O)c1ccc(S(=O)(=O)N2CCN(CCC#N)CC2)cc1
inactive: growth inhibition [1] -7.13% | growth inhibition [2] 0.63% | viability increase [3] 1.42% | viability [4] 102% | viability [5] 99.4% | inhibition [6] 0.195% | RAM network inhibition [7] 0.21%

O=C(Nc1ccccc1)N(CCc1ccncc1)C1CCCCC1
inactive: growth inhibition [1] -7% | growth inhibition [2] -2.46% | viability increase [3] -2.85% | viability [4] 97.4% | viability [5] 98.9% | inhibition [6] 1.18% | RAM network inhibition [7] -0.83%

Cc1c(N=c2c(=O)c3ccccc3c2=O)c(=O)n(-c2ccccc2)n1C
inactive: growth inhibition [1] -15.7% | growth inhibition [2] -8.74% | viability increase [3] -4.43% | viability [4] 95.2% | viability [5] 95.3% | inhibition [6] 4.17% | RAM network inhibition [7] 3.66%

O=C(Cn1cc2c(n1)CCCCC2)NC1CCCCCC1
inactive: growth inhibition [1] -9.25% | growth inhibition [2] -9.21% | viability increase [3] -3.6% | viability [4] 97.1% | viability [5] 89% | inhibition [6] 0.43% | RAM network inhibition [7] 0.21%

Cc1cccc(NC(=O)C2CCN(S(=O)(=O)c3cccc4cccnc34)CC2)n1
inactive: growth inhibition [1] -2.91% | growth inhibition [2] 4.94% | viability increase [3] -3.03% | viability [4] 87.2% | viability [5] 84.7% | inhibition [6] 1.35% | RAM network inhibition [7] 1.44%

Clc1ccc(-n2ncc3c(N4CCCCCC4)ncnc32)cc1
inactive: growth inhibition [1] 1.26% | growth inhibition [2] -16.7% | viability increase [3] -0.56% | viability [4] 83.5% | viability [5] 78.5% | inhibition [6] -0.14% | RAM network inhibition [7] 8.42%
